Data on ten compounds can be found in ChEMBL document CHEMBL1123791, “3'-substituted 2',3'-dideoxynucleoside analogues as potential anti-HIV (HTLV-III/LAV) agents” (J Med Chem, 1987).

Structures are written as SMILES.

The subject of data set [1] is ATH-8 cell line. The data set is described as follows: Protection of ATH8 cells against the cytopathic effect of HIV. Particulars: Homo sapiens, read-out: ED50 (the source's name). The format is functional.
Data set [2] relates to MT4. The experiment in a line: Toxicity was determined by evaluation of cluster morphology and reclustering properties in mock infected MT-4 cells at 5 uM concentration. The format is cell-based. To be noted: human, mt4, 5 µM. Summed up:
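Mock-infected MT4 cells were seeded at 2.5×10^5 cells/mL with compound at 125–0.00032 µM and cultured 5 days at 37 °C. Cluster morphology was scored microscopically, then cells were dispersed by pipetting and reclustering read after 4 h. Scoring: ++ >90%, + 10–40%, − <10% toxicity.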

Data set [3] concerns MT4. The data set is described as follows: Protection was determined by evaluation of cluster morphology and reclustering properties in […] MT-4 cells at 0.2 uM concentration. The class given is functional, Homo sapiens.
The subject of data set [4] is MT4. The experiment in a line: Toxicity was determined by evaluation of cluster morphology and reclustering properties in mock infected MT-4 cells at 125 uM concentration. The format is cell-based. To be noted: human, mt4, 125 µM.
Data set [5] concerns MT4. The data set is described as follows: Protection was determined by evaluation of cluster morphology and reclustering properties in […] at 0.008 uM concentration. The format is functional, Homo sapiens.
Data set [6] deals with ATH-8 cell line. The data set is described as follows: Required dose to reduce viability of normal uninfected ATH8 cells. The format is functional. To be noted: Homo sapiens, read-out: ID50 (the source's name).
In data set [7] the test system is MT4. The data set is described as follows: Protection was determined by evaluation of cluster morphology and reclustering properties in […] MT-4 cells at 5 uM concentration. The class given is functional, Homo sapiens. The essentials: (§1)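 MT4 cells infected with HIV (300 CCID50/well) were seeded at 2.5×10^5 cells/mL with compound at 125, 5, 0.2, 0.008 or 0.00032 µM and kept 5 days at 37 °C. Clusters were scored microscopically, dispersed by pipetting, and reclustering assessed after 4 h at 37 °C. Scoring: +++ >90% protection.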

Data set [8] deals with MT4. The data set is described as follows: Toxicity was determined by evaluation of cluster morphology and reclustering properties in mock infected MT-4 cells at 0.2 uM concentration. The class given is cell-based. To be noted: human, mt4, 0.2 µM.
For data set [9], the system named is MT4. The experiment in a line: Protection was determined by evaluation of cluster morphology and reclustering properties in […] MT-4 cells at 5 uM concentration; Range is 10-40. The class given is functional, Homo sapiens. Summed up:
as §1

The subject of data set [10] is MT4. The experiment in a line: Protection was determined by evaluation of cluster morphology and reclustering properties in mock infected MT-4 cells at 125 uM concentration. Particulars: in the assay text read “HIV infected” for “mock infected”. The class given is functional, Homo sapiens. Summed up:
as §1

The nature of data set [11]: Therapeutic index (Ratio = ID50/ED50).

Consider `Cc1cn([C@H]2C[C@H](I)[C@@H](CO)O2)c(=O)[nH]c1=O`, for which the EC50 with ATH-8 cell line [1] is over 500 µM. Also, the Toxicity in the data set on MT4 [2] is listed as under 10%; in the data set with MT4 [4], over 90%; in the data set with MT4 [8] it was under 10%. Further, the Protection with MT4 [3], with MT4 [5] and with MT4 [7] was under 10% throughout. The IC50 with ATH-8 cell line [6] was over 500 µM.

With `Nc1ncnc2c1ncn2[C@H]1C[C@H](F)[C@@H](CO)O1`, the Toxicity with MT4 [2], in the data set with MT4 [4] and in the data set with MT4 [8] was under 10% each time.

As for `Cc1cn(C2CC(Cl)C(CO)O2)c(=O)[nH]c1=O` (stereo not given), in the data set with ATH-8 cell line [1], the EC50 was over 500 µM. The figures for the Toxicity in the data set on MT4 [2], in the data set on MT4 [4] and in the data set on MT4 [8] were under 10%, over 90% and under 10%, respectively. The Protection with MT4 [9] was 10%; in the data set with MT4 [3], under 10%; in the data set with MT4 [5], under 10%. Further, in the data set on ATH-8 cell line [6], the IC50 was over 500 µM.

For `O=c1ccn(C2CCC(CO)O2)c(=O)[nH]1` (stereo not given), the EC50 in the data set with ATH-8 cell line [1] was over 500 µM. Further, the Protection is over 90% in the data set with MT4 [10], under 10% with MT4 [3] and under 10% in the data set on MT4 [7]. Moreover, the Toxicity in the data set on MT4 [2], with MT4 [4] and with MT4 [8] was under 10% each time. The IC50 in the data set on ATH-8 cell line [6] was over 500 µM.

For the compound `Cc1cn(C2CC(Br)C(CO)O2)c(=O)[nH]c1=O` (stereo not given), the selectivity ratio in data set [11] was under 0.4. Also, the EC50 with ATH-8 cell line [1] is over 500 µM. Also, the Toxicity in the data set with MT4 [2] was under 10%; in the data set with MT4 [4] it was over 90%; with MT4 [8], under 10%. Besides, the results for the Protection in the data set on MT4 [9], in the data set on MT4 [3] and with MT4 [5] were 10%, under 10% and under 10%, respectively. Besides, in the data set on ATH-8 cell line [6], the IC50 came to 180 µM.

In the case of `CCO[C@H]1C[C@H](n2cc(C)c(=O)[nH]c2=O)O[C@@H]1CO`, the EC50 with ATH-8 cell line [1] is over 100 µM. For the same compound, the values for the Toxicity in the data set on MT4 [2], in the data set on MT4 [4] and in the data set on MT4 [8] were under 10%, over 90% and under 10%, respectively. Further, the Protection with MT4 [9] was 10%; in the data set with MT4 [3] it was under 10%; in the data set with MT4 [5], under 10%. The IC50 with ATH-8 cell line [6] is over 100 µM.

Take `Cc1cn([C@H]2C[C@H](OCC(=O)[O-])[C@@H](CO)O2)c(=O)[nH]c1=O.[Na+]`: the EC50 in the data set with ATH-8 cell line [1] was over 100 µM. The Protection in the data set with MT4 [10], in the data set with MT4 [3] and with MT4 [7] was under 10% in each case. Moreover, the Toxicity with MT4 [2], with MT4 [4] and with MT4 [8] was under 10% in each case. Further, the IC50 in the data set with ATH-8 cell line [6] is over 100 µM.

As for `Cc1cn([C@H]2C[C@H](SC#N)[C@@H](CO)O2)c(=O)[nH]c1=O`, the EC50 in the data set on ATH-8 cell line [1] is over 100 µM. Moreover, the figures for the Toxicity in the data set on MT4 [2], in the data set on MT4 [4] and in the data set with MT4 [8] were under 10%, over 90% and under 10%, respectively. Also, the values for the Protection in the data set with MT4 [9], with MT4 [3] and with MT4 [5] were 10%, under 10% and under 10%, respectively. Besides, the IC50 in the data set on ATH-8 cell line [6] is over 100 µM.

With `O=c1ccn([C@H]2C=C[C@@H](CO)O2)c(=O)[nH]1`, the selectivity ratio in data set [11] is under 1.1. Further, the EC50 in the data set with ATH-8 cell line [1] was over 100 µM. In addition, the Toxicity in the data set on MT4 [2] is under 10%; with MT4 [4] it was over 90%; in the data set with MT4 [8], under 10%. The Protection in the data set with MT4 [3], in the data set with MT4 [5] and with MT4 [7] was under 10% each time. Further, in the data set with ATH-8 cell line [6], the IC50 was determined as 107 µM.

Regarding `Cc1cn([C@H]2C[C@H](N=[N+]=[N-])[C@@H](CO)O2)c(=O)[nH]c1=O` (stereo in doubt; 9k) [ZIDOVUDINE], the Protection with MT4 [10], with MT4 [3] and with MT4 [7] was under 10% throughout. For the same compound, the Toxicity in the data set on MT4 [2] (5 µM), with MT4 [4] (125 µM) and with MT4 [8] was under 10% each time.
